Assay results published in publication PMC4042847 (Journal of the American Chemical Society, 2013).

Legend:
PDC-3 β-lactamase = PDC-3 β-lactamase (Pseudomonas aeruginosa, UniProt P24735, T105A); test: IC50 and turnover number with nitrocefin; format: biochemical
ADC-7 β-lactamase = test: IC50, turnover number and timed inactivation with nitrocefin; format: biochemical
Summary of the method: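 Enzyme in 10 mM phosphate-buffered saline, pH 7.4, read by diode-array spectrophotometry with nitrocefin (Δε482 = 17,400 M−1cm−1) at 100 μM. IC50: initial velocities after 5 min enzyme–inhibitor pre-incubation. tn: 24 h incubation with increasing inhibitor, then residual activity assayed. Timed inactivation: I:E ratio set from tn; steady-state velocities at set time points over 45 min.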

OXA-24 β-lactamase = OXA-24 β-lactamase (Acinetobacter baumannii, UniProt Q8RLA6); test: IC50 and turnover number with nitrocefin; format: biochemical
[1] = Spontaneous hydrolysis followed by UV difference spectroscopy; format: physicochemical; details: 3.5 μM in 10 mM PBS, pH 7.4
SHV-1 β-lactamase = SHV-1 β-lactamase (Klebsiella pneumoniae, UniProt P0AD64); test: Steady-state inhibition kinetics with nitrocefin as indicator substrate; format: biochemical; details: for kobs react 30min: after a 30 min incubation of 1:90 enzyme:inhibitor ratio; for tn (24h): inhibitor:enzyme ratio decreasing activity by 95% after 24 h incubation
TEM-2 β-lactamase = details: cited from earlier work

Compound | IC50 (PDC-3 β-lactamase) [nM] | IC50 in words (PDC-3 β-lactamase) | timed inactivation of ADC-7 in words (ADC-7 β-lactamase; 100 nM ADC-7 with 4.5 μM DCM-1-10, I:E of 45:1) | IC50 (ADC-7 β-lactamase; ADC-7) [nM] | IC50 in words (ADC-7 β-lactamase; ADC-7) | IC50 (OXA-24 β-lactamase) [nM] | spontaneous rate of hydrolysis [1] [µM/s] | pseudo first order rate constant of spontaneous hydrolysis ([1]; absorbance at 228 nm) [s⁻¹] | IC50 higher than clavulanate (SHV-1 β-lactamase; SHV-1) [fold] | IC50 higher than tazobactam (SHV-1 β-lactamase; SHV-1) [fold] | Ki greater than tazobactam and clavulanate (SHV-1 β-lactamase; SHV-1) | kobs react lower than clavulanate (SHV-1 β-lactamase; SHV-1) | kobs react lower than tazobactam (SHV-1 β-lactamase; SHV-1) [fold] | Ki (SHV-1 β-lactamase; SHV-1, Kiapp corrected for nitrocefin affinity (Km = 20 μM)) [nM] | IC50 (SHV-1 β-lactamase; SHV-1, NCF 100 μM, 5 min pre-incubation of enzyme with inhibitor) [nM] | kobs react 30min (SHV-1 β-lactamase; SHV-1) [s⁻¹] | tn (24h) (SHV-1 β-lactamase; SHV-1) | inactivation of SHV-1 in timed inactivation (SHV-1 β-lactamase; […] nM SHV-1 with 980 nM DCM-1-10 (I:E = 7:1), within 45 min) [%] | inhibition of TEM-2 β-lactamase in words (TEM-2 β-lactamase) | KI (SHV-1 β-lactamase; SHV-1, from fit of kobs versus inhibitor concentration) [nM]
7-(tert-butoxycarbonyl)methylidenecephalosporin sulfone [DCM-1-10] | 740 ± 80 | submicromolar | rapid compared to SHV-1 | 130 ± 10 | submicromolar | > 100000 | 0.0002 | 3e-05 | 4 | 27 | about 166 fold | at least 333 fold | 67 | > 20000 | 800 ± 100 | 0.0006 ± 0.0001 | 7 | 95 | potent and specific inhibition | –
O=C(O)[C@H]1/C(=C/CO)O[C@@H]2CC(=O)N21 [Clavulanate, clavulanic acid, reference compound] | – | – | – | – | – | – | – | – | – | – | – | – | – | – | – | > 0.2 | 40 | – | – | 2600 ± 300
C[C@]1(Cn2ccnn2)[C@H](C(=O)O)N2C(=O)C[C@H]2S1(=O)=O [Tazobactam, tazobactam, reference compound] | – | – | – | – | – | – | – | – | – | – | – | – | – | – | – | 0.040 ± 0.001 | 5 | – | – | –
